Assay results taken from the array DNA melting data of Ke et al. (doi:10.1101/2024.01.08.574731).

Tests used:
[1] = folding enthalpy; higher = less favourable; fluorescence melt of hairpins on a sequencing array, two-state fit; settings: sodium 0.088 M
Outline: (§1)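 Cy3 signals were normalised both to pre-quench Cy3 and to control constructs. They came from library hairpins carrying annealed Cy3 and quencher oligos on a sequenced MiSeq flow cell, imaged in 50 mM Na-HEPES pH 8.0, 25 mM NaCl, in 2.5 °C steps up to 60 °C. Bootstrapped two-state fits gave melting temperature and folding enthalpy, and four replicates were combined by inverse variance. Fitted temperatures were then raised by 9.35 °C to match UV melts.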

[2] = melting temperature; fluorescence melt of hairpins on a sequencing array, two-state fit, raised by 9.35 °C to match UV melts; settings: sodium 0.088 M
Outline: as §1

Row | Sequence | folding enthalpy [1] [kcal/mol] | Tm [2] [°C]
1 | GCAATGCGAAAGCCTGGC ((.(.((....)).).)) | -13.8 | 34.2
2 | GCAATGCGAAAGCGATGC (((..((....))..))) | -20.6 | 53
3 | GCAATGGCGAAAGCCTGC (((..(((....)))))) | -14.1 | 50.5
4 | GCAATGGGAAACCGTTGC ((((.((....)).)))) | -43.3 | 55
5 | GCAATGGGAAACTATTGC (((((.(....).))))) | -33.5 | 47
6 | GCAATGGGAAACTGTTGC ((((..(....)..)))) | -27.7 | 40.4
7 | GCAATTGCGAAAGCATGC (((..(((....)))))) | -14.9 | 40.2
8 | GCAATTGGAAACAGTTGC ((((.((....)).)))) | -33.3 | 47
9 | GCAATTGGAAACGATTGC (((((.(....).))))) | -37.4 | 48.4
10 | GCACAACCGAAAGGTTGC (((..(((....)))))) | -8.1 | 37.8
11 | GCACACGAAAGTGCCTGC ((((((....)))..))) | -13.2 | 34.7
12 | GCACACGAAAGTGCTGC ((((((....))).))) | -34 | 54.7
13 | GCACACGAAAGTGGATGC ((((((....)))..))) | -17.9 | 45.6
14 | GCACACGGAAACACGTGC ((((..(....)..)))) | -22.5 | 40.2
15 | GCACACGGAAACATGTGC (((((.(....).))))) | -35.2 | 47.4
16 | GCACACGGAAACGTGCAC (..((((....))))..) | -9.99 | 33.2
17 | GCACAGCGAAAGCAGCGC ((.(.((....)).).)) | -19.4 | 53.6
18 | GCACAGCGAAAGCGGAGC ((.(.((....)).).)) | -25.9 | 61.6
19 | GCACAGCGAAAGCGTTGC (((..((....))..))) | -15.5 | 48.2
20 | GCACAGCGAAAGCTACGC ((..(((....)))..)) | -16.7 | 42
21 | GCACAGGGAAACCCATGC (((..((....))..))) | -17.6 | 32
22 | GCACATGCGAAAGCATGC (((..(((....)))))) | -7.24 | 40.4
23 | GCACATGGAAACGTGTGC (((((.(....).))))) | -45.2 | 55.5

Row | Sequence | folding enthalpy [1] [kcal/mol] | Tm [2] [°C]
24 | GCACCACCGAAAGGTTGC (((..(((....)))))) | -15.9 | 39.5
25 | GCACCAGGAAACCGGTAC (.(((.(....).))).) | -8.98 | 22.2
26 | GCACCAGGAAACTGGCAC (..((((....))))..) | -11.6 | 23.9
27 | GCACCCCGAAAGGGCTGC (((.(((....))).))) | -24.9 | 50
28 | GCACCCGAAAGGGAATGC ((((((....)))..))) | -20.1 | 45.3
29 | GCACCCGAAAGGGCATGC ((((((....)))..))) | -15 | 41
30 | GCACCCGAAAGGGTTTGC ((((((....)))..))) | -13.2 | 41.6
31 | GCACCCGCGAAAGCGTGC (((..(((....)))))) | -14.5 | 42.6
32 | GCACCCGGAAACAGGCGC ((.((.(....).)).)) | -22.3 | 32.8
33 | GCACCCGGAAACAGGTGC (((((.(....).))))) | -34.6 | 52.4
34 | GCACCCGGAAACGGGTAC (.(((((....))))).) | -12.7 | 45.1
35 | GCACCGCGAAAGCAGCGC ((.(.((....)).).)) | -18.2 | 46.5
36 | GCACCGCGAAAGCAGTGC ((((.((....)).)))) | -25.6 | 65
37 | GCACCGCGAAAGCCGGGC ((.(.((....)).).)) | -20.6 | 54.5
38 | GCACCGGGAAACCGATGC (((.(((....))).))) | -25.2 | 50.6
39 | GCACCGTCGAAAGACTGC (((..(((....)))))) | -17.7 | 35.9
40 | GCACGAGCGAAAGCTTGC (((..(((....)))))) | -11.3 | 41
41 | GCACGAGGAAACTCATGC (((.(((....))).))) | -28.8 | 41.2
42 | GCACGAGGAAACTCGCAC (..((((....))))..) | -8.67 | 25.5
43 | GCACGAGGAAACTTGTGC ((((.((....)).)))) | -43.5 | 54.5
44 | GCACGATCGAAAGATTGC (((..(((....)))))) | -18.7 | 31.7
45 | GCACGCGGAAACACGTGC (((((.(....).))))) | -51.2 | 57.1
46 | GCACGCGGAAACGTGTGC ((((.((....)).)))) | -46 | 66.7

Row | Sequence | folding enthalpy [1] [kcal/mol] | Tm [2] [°C]
47 | GCACGCTCGAAAGAGTGC (((..(((....)))))) | -20.9 | 50.2
48 | GCACGGCGAAAGCAGAGC ((.(.((....)).).)) | -20 | 53
49 | GCACGGCGAAAGCAGGGC ((.(.((....)).).)) | -36 | 65.8
50 | GCACGGCGAAAGCCTGC (((.(((....)))))) | -18.1 | 58.7
51 | GCACGGCGAAAGCGCTGC (((..((....))..))) | -17.5 | 52
52 | GCACGGCGAAAGCTGAGC ((.(.((....)).).)) | -19 | 55.8
53 | GCACGGCGAAAGCTGGGC ((.(.((....)).).)) | -31.5 | 67.5
54 | GCACGGGGAAACCCGCAC (..((((....))))..) | -9.35 | 25.2
55 | GCACTACGAAAGTATTGC (((.(((....))).))) | -31.2 | 45.9
56 | GCACTCCGAAAGGAATGC (((.(((....))).))) | -38.6 | 51.1
57 | GCACTCCGAAAGGACTGC (((.(((....))).))) | -18.5 | 40.4
58 | GCACTCGAAAGAGAGTGC ((((((....)))..))) | -38.7 | 59.9
59 | GCACTCGAAAGAGCGTGC ((((((....)))..))) | -25.9 | 43.2
60 | GCACTCGAAAGAGCTGC ((((((....))).))) | -28.3 | 48.1
61 | GCACTCGAAAGAGCTTGC ((((((....)))..))) | -19.1 | 36.6
62 | GCACTCGAAAGAGGTTGC ((((((....)))..))) | -18.6 | 37.6
63 | GCACTCGAAAGAGTTTGC ((((((....)))..))) | -17.5 | 35.9
64 | GCACTGCGAAAGCAACGC ((..(((....)))..)) | -14.2 | 36.2
65 | GCACTGCGAAAGCACGGC ((..(((....)))..)) | -17.6 | 38.4
66 | GCACTGCGAAAGCCATGC (((..((....))..))) | -14.7 | 38.1
67 | GCACTGCGAAAGCTGGGC ((.(.((....)).).)) | -36.6 | 64.3
68 | GCACTGGGAAACCAGTAC (.(((((....))))).) | -14.9 | 38.1
69 | GCACTGGGAAACTAGTGC (((((.(....).))))) | -38.9 | 53.2

Row | Sequence | folding enthalpy [1] [kcal/mol] | Tm [2] [°C]
70 | GCACTGGGAAACTGGTGC ((((..(....)..)))) | -33 | 48.8
71 | GCACTTCGAAAGAATTGC (((.(((....))).))) | -31.6 | 42.6
72 | GCACTTGAAAAAGTGC ((((((....)))))) | -41.2 | 61.2
73 | GCACTTGGAAACAAGTAC (.(((((....))))).) | -19.3 | 37.9
74 | GCACTTTCGAAAGAATGC (((..(((....)))))) | -14.6 | 33.2
75 | GCAGAAACGAAAGTTTGC (((..(((....)))))) | -20.3 | 35.7
76 | GCAGAACGAAAGTTGTGC (((.(((....))).))) | -32.1 | 55.4
77 | GCAGAAGGAAACTTCTAC (.(((((....))))).) | -11.7 | 27.8
78 | GCAGAAGGAAACTTCTGC (((((((....))))))) | -44.4 | 60.7
79 | GCAGACGGAAACGTTTGC (((.(((....))).))) | -46.1 | 53.8
80 | GCAGAGCGAAAGCCCCGC ((.(.((....)).).)) | -10.1 | 36.9
81 | GCAGAGCGAAAGCCCTGC ((((.((....)).)))) | -29.1 | 63.2
82 | GCAGAGCGAAAGCTAAGC ((..(((....)))..)) | -15.1 | 43.8
83 | GCAGAGCGAAAGCTACGC ((..(((....)))..)) | -13.9 | 47.2
84 | GCAGAGCGAAAGCTGAGC ((..(((....)))..)) | -11.8 | 43.1
85 | GCAGAGCGAAAGCTGCGC ((..(((....)))..)) | -21 | 61.3
86 | GCAGAGCGAAAGCTGGGC ((..(((....)))..)) | -19.6 | 50.7
87 | GCAGAGCGAAAGCTGTGC (((.(((....))).))) | -44.2 | 59
88 | GCAGAGGGAAACCTTTGC (((.(((....))).))) | -32.9 | 45.2
89 | GCAGAGGGAAACTTCTGC (((((.(....).))))) | -35 | 48
90 | GCAGATCGAAAGATGTGC (((.(((....))).))) | -35.1 | 53.6
